# Measurements from article PMC7312786 (Biochemistry, 2018).
# Key:
# hpol ι = molecular target: T1, hpol ι (Homo sapiens, UniProt Q9UNA4); test: Gel-based pol extension assay, hpol ι; type: biochemical; conditions: relative to hpol η / hRev1
# T1 sequence (Q9UNA4 1-446): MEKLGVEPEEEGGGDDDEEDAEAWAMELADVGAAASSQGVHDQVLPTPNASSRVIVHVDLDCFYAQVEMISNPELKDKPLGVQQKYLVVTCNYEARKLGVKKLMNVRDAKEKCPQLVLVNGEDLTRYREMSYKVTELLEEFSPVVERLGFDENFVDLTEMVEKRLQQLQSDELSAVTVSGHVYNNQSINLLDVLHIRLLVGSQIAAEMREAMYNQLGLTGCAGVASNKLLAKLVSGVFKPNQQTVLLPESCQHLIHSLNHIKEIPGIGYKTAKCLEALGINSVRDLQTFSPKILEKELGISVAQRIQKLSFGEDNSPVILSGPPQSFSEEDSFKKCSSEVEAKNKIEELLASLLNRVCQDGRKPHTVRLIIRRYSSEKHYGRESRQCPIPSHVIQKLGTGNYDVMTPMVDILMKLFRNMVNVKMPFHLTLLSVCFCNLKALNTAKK
# How it was run: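 Gel extension assay with hpol ι core (residues 1–446) or hpol κ core (residues 19–526). Enzyme 2 nM preincubated 5 min with increasing test compound in 50 mM HEPES pH 7.5, 50 mM NaCl, 1 mM DTT, 0.1 mg/mL BSA, 10% glycerol. Started at 37 °C with 200 nM FAM-labeled 13/18-mer primer–template, 10 μM each dNTP, 5 mM MgCl₂. Quench: 20 mM EDTA/95% formamide, 95 °C. Triplicate; IC50 mean ± SD.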
# Dpo1 = molecular target: T2, Dpo1 (Saccharolobus solfataricus, UniProt P26811); test: Fluorescence-based pol activity assay, Dpo1; type: biochemical, Sulfolobus solfataricus; conditions: 20 μM PNR-7-02
# T2 sequence (P26811 1-882): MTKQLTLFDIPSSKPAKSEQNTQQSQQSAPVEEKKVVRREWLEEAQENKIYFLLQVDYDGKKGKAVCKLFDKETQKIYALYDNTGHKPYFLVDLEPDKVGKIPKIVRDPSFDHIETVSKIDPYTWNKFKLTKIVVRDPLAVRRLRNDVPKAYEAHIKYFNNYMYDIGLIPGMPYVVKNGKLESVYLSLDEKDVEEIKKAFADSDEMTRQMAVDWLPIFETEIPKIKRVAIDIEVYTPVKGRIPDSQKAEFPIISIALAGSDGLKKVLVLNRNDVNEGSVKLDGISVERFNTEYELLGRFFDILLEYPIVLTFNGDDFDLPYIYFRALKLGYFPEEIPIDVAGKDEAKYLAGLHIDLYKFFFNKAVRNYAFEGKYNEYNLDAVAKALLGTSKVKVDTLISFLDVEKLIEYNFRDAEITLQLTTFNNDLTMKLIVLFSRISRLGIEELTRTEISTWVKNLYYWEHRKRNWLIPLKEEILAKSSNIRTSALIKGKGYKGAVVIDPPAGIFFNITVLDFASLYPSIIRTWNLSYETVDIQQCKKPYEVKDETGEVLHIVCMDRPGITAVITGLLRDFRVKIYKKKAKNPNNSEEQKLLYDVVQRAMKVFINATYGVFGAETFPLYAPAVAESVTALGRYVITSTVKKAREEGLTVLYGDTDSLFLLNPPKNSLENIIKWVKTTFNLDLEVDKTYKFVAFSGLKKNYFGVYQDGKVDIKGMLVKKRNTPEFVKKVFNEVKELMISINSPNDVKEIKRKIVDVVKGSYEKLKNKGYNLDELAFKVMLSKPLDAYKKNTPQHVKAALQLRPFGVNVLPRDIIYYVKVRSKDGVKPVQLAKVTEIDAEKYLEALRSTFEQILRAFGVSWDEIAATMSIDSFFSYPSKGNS
# hpol η = molecular target: T3, hpol η (Homo sapiens, UniProt Q9Y253); test: Gel-based pol extension assay, hpol η; type: biochemical; conditions: read-out: IC50, hpol η, gel-based assay; best-fit value (95% confidence interval), three experiments
# T3 sequence (Q9Y253 1-437): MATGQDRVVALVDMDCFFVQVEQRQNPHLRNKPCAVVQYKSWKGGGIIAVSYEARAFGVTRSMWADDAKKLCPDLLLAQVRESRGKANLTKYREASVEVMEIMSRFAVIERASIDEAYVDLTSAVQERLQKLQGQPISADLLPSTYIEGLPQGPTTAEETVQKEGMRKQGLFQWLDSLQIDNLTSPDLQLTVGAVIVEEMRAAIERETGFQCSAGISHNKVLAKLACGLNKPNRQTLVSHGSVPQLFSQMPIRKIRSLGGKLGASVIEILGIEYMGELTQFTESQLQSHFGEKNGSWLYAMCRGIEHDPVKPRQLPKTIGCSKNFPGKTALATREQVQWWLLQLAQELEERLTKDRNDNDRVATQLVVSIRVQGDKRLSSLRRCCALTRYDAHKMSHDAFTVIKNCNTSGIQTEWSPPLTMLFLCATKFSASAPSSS
# [1] = tested on: HAP-1 cells (hpol η-proficient, parental); test: Cell viability; type: cell-based, human; conditions: for Combination index (CI) with CDDP: Chou–Talalay
# How it was run: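 HAP-1 parental or CRISPR hpol η-null cells in IMDM with 10% FBS and 1% antibiotic/antimycotic, passage 8–10, seeded 5000 cells/well. Next day: CDDP 0–100 μM alone or with 0.1 or 1 μM test compound, 48 h. Cells washed twice in DPBS, then 2 μM Calcein-AM for 30 min at 25 °C; fluorescence ex 490/em 520 nm. Viability as % of untreated. […] Combination index by Chou–Talalay.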
smiles,measurement,setting,value
"O=C1NC(=S)NC(=O)C1=Cc1cn(Cc2ccc3ccccc3c2)c2ccc(Cl)cc12 [PNR-7-02, 5-((5-chloro-1-(naphthalen-2-ylmethyl)-1H-indol-3-yl)methylene)-2-thioxodihydropyrimidine-4,6-(1H,5H)-dione]",Increase in IC50 against hpol η (so in the source); first of 'hpols η and κ'),hpol ι,~3 fold
same,Effect on catalysis by Dpo1,Dpo1,not affected at all
same,"Pol activity relative to DMSO control, Dpo1",Dpo1; mean (±SD),118 (±15) %
same,IC50,hpol η,8 µM
same,"Combination index values with CDDP, hpol η-proficient cells (summary)",[1]; hpol η-proficient cells co-treated with PNR-7-02,0.4–0.6
same,Combination index (CI) with CDDP,"[1]; parental HAP-1, 0.1 μM PNR-7-02",0.47
same,Combination index (CI) with CDDP,"[1]; parental HAP-1, 1 μM PNR-7-02",0.59
same,Decrease of CDDP EC50 on co-treatment with PNR-7-02,"[1]; parental HAP-1, both concentrations of inhibitor (0.1 and 1 μM)",> 2 fold
same,EC50,"[1]; read-out: EC50, cell viability, PNR-7-02 alone, hpol η-proficient parental HAP-1, 48 h",4.6 µM
